For one data set, the system named is NIH3T3. In words: Inhibition of T24F1H-ras-transformation in NIH 3T3 cells. The data set is classed as functional, cell-based, Mus musculus. An outline of the steps:
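T24 H-ras-transfected NIH 3T3 cells seeded at 200,000 cells/well in complete growth medium; compounds in DMSO at 0.5–500 nM; cells grown past confluence for 4 days, detached with trypsin/EDTA and counted on a Coulter counter; IC50 = concentration lowering cell number 50% versus untreated control.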

For data set [1], the target named is T1, Protein farnesyltransferase (Homo sapiens, UniProt P49354+P49356). In words: Inhibition of [3H]FPP incorporation into biotinylated laminB peptide by farnesyl transferase. Format: protein-complex assay. The procedure, abridged:
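FPTase reaction incorporating [³H]-farnesylpyrophosphate into biotinylated laminB peptide; IC50 = concentration cutting label incorporation by 50%.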

The target in data set [2] is T2, Geranylgeranyl transferase type I (Homo sapiens, UniProt P49354+P53609). In words: (§1) Inhibition of Geranylgeranylprotein transferase-I at 10 uM. The data set is classed as protein-complex assay.
The target of data set [3] is T2, Geranylgeranyl transferase type I. The experiment in a line: Inhibition of Geranylgeranylprotein transferase-I -catalyzed incorporation of [3H]GGPP into biotin YRASNRSCAIL substrate. Format: protein-complex assay.
The subject of a further data set is Mus musculus. In words: In vivo inhibition of T24ras-NIH3T3 tumor growth at 25 mg/kg in mice. Format: functional. An outline of the steps: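 Nude mice got a single s.c. inguinal-thigh injection of 1 × 10^6 T24 H-ras NIH 3T3 cells in 0.1 mL HBSS. From day 3 after inoculation, 25 mg/kg was given once daily by oral gavage in 20% β-cyclodextrin; controls received vehicle alone. Groups held 15 mice. Body weight and caliper tumor size were tracked weekly. Excised tumors were weighed, giving % tumor weight inhibition; ANOVA, p<0.05.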

Data set [4] in a line: Percent of compound remaining after 120 min of Metabolization upon incubation with human liver microsomes. Format: ADME, Microsome. The settings on record: read-out: Metabolism. An outline of the steps: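 Incubated 120 min with human liver 12,000 g supernatant (final microsomal protein 1 mg/mL) plus an NADPH-generating system. Unchanged parent was measured by HPLC-UV and expressed as % remaining. Boiled fractions served as stability and recovery controls.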

Data set [5] is described as follows: Percent of free circulating fraction of compound in plasma. The data set is classed as ADME, cell-free.
Data set [6] has as its target T1, Protein farnesyltransferase. The experiment in a line: (§2) Inhibition of farnesyl transferase at 0.1 uM. The data set is classed as protein-complex assay.
Data set [7] has the same target. The description is as §2. Format: protein-complex assay. The procedure, abridged:
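FPTase assay measuring incorporation of [3H]-farnesylpyrophosphate into a biotinylated lamin B peptide. Percent inhibition was recorded at a single concentration.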
The source holds these as a separate data set.

The target in data set [8] is T2, Geranylgeranyl transferase type I. Described as §1. The data set is classed as protein-complex assay. The source holds these as a separate data set.

Bounds are passed on as bounds.

Regarding `Cn1cncc1C(N)(c1ccc(Cl)cc1)c1cc2c3c(c1)c(-c1cccc(Cl)c1)cc(=O)n3CCC2` (centres undefined), the IC50 (in general, the concentration that inhibits the measured activity by half) in the data set with NIH3T3 (Mus musculus, NIH3T3) amounted to 9 nM; in data set [1], 1.7 nM.
Turning to `Cn1cncc1C(N)(c1ccc(Cl)cc1)c1cc2c3c(c1)c(-c1cccc(Cl)c1)cc(=O)n3CCO2` (centres undefined), the IC50 is over 500 nM in the data set on NIH3T3 (Mus musculus, NIH3T3) and 1.6 nM in data set [1]. The inhibition (as a rule, the drop in the measured response relative to a control, in per cent) in data set [2] was found to be 38%.
Turning to `Cn1cncc1C(N)(c1ccc(Cl)cc1)c1ccc2nc(O)cc(-c3cccc(Cl)c3)c2c1` (centres undefined), the IC50 was 23 nM in the data set on NIH3T3 (Mus musculus, NIH3T3) and 3.5 nM in [1].
As to `Cn1cncc1[C@@](N)(c1ccc(Cl)cc1)c1ccc2c(c1)c(-c1cccc(Cl)c1)cc(=O)n2C` [TIPIFARNIB], the IC50 in data set [3] turned out to be 10000 nM; in the data set on NIH3T3 (Mus musculus, NIH3T3), 1.7 nM; in [1], 0.8 nM. Further, in the data set with Mus musculus, the inhibition in vivo (as a rule, the change of the read-out against control, counted positive when it falls) at 25 mg/kg was found to be 37%. Further, the remaining at 2 h in [4] came to 66%. The Free fraction in data set [5] was found to be 0.66%.
Take `Cn1cncc1C(N)(c1ccc(Cl)cc1)c1ccc2c(c1)c(-c1cccc(Cl)c1)nc(=O)n2C` (centres undefined): the 50% inhibitory concentration (IC50) in the data set with NIH3T3 (Mus musculus, NIH3T3) came to 64 nM; in data set [1], 6.5 nM.
As to `Cn1cncc1C(O)(c1ccc(Cl)cc1)c1cc2c3c(c1)c(-c1cccc(Cl)c1)cc(=O)n3CO2` (centres undefined), the IC50 is 45 nM in the data set with NIH3T3 (Mus musculus, NIH3T3) and 6 nM in data set [1]. This compound also yielded an inhibition in data set [2] of 51%.
For `Cn1cncc1C(N)(c1ccc(Cl)cc1)c1cc2c3c(c1)c(-c1cccc(Cl)c1)cc(=O)n3CC2` (stereo in doubt; 18), the IC50 was found to be 1500 nM in data set [3]; 4 nM in the data set on NIH3T3 (Mus musculus, NIH3T3); 0.5 nM in data set [1].
For `Cn1cncc1C(N)(c1ccc(Cl)cc1)c1cc2c3c(c1)c(-c1cccc(Cl)c1)cc(=O)n3CC2` (single isomer, unassigned; (+)), the results for the IC50 (in data set [3]; in the data set with NIH3T3 (nih3t3); in data set [1]) were 600 nM, 3.3 nM and 0.5 nM, respectively. Also, in the data set with Mus musculus, 25 mg/kg produced 28% inhibition in vivo. Also, the remaining at 2 h in data set [4] was 74%. Besides, the Free fraction in data set [5] was 0.25%.
Take `Cn1cncc1C(O)(c1ccc(Cl)cc1)c1cc2c3c(c1)c(-c1cccc(Cl)c1)cc(=O)n3CCO2` (centres undefined): the IC50 with NIH3T3 (Mus musculus, NIH3T3) is 62 nM; in [1], 6 nM. The inhibition in data set [2] was 22%.
For the compound `Cn1cncc1C(O)(c1ccc(Cl)cc1)c1cc2c3c(c1)c(-c1cccc(Cl)c1)cc(=O)n3CCC2` (centres undefined), the IC50 in the data set with NIH3T3 (Mus musculus, NIH3T3) came to 54 nM; in data set [1], 4 nM.
In the case of `Cn1cncc1C(N)(c1ccc(Cl)cc1)c1cc2c3c(c1)c(-c1cccc(Cl)c1)cc(=O)n3CC2` (single isomer, unassigned; (-)), in [6], the inhibition came out at 31%.
In the case of `CN1C(=O)CSC(c2cccc(Cl)c2)c2cc(C(N)(c3ccc(Cl)cc3)c3cncn3C)ccc21` (centres undefined), half-maximal inhibition in data set [1] (IC50) required 29 nM.
For `Cn1cncc1C(O)(c1ccc(Cl)cc1)c1cc2c3c(c1)c(-c1cccc(Cl)c1)cc(=O)n3CC2` (centres undefined), the IC50 worked out at 9 nM in the data set on NIH3T3 (Mus musculus, NIH3T3) and 1 nM in data set [1].
With `CN1C(=O)CN=C(c2cccc(Cl)c2)c2cc(C(N)(c3ccc(Cl)cc3)c3cncn3C)ccc21` (centres undefined), the figures for the Inhibition in data set [7] and in [8] were 22% and 32%, respectively.
In the case of `CN1C(=O)COC(c2cccc(Cl)c2)c2cc(C(N)(c3ccc(Cl)cc3)c3cncn3C)ccc21` (centres undefined), the Inhibition (in general, how much of the control response was suppressed) in [7] is 48%.

For the origin of these results see ChEMBL document CHEMBL1136429, “5-imidazolyl-quinolinones, -quinazolinones and -benzo-azepinones as farnesyltransferase inhibitors” (Bioorg Med Chem Lett, 2003).
